# Laboratory results published in ChEMBL document CHEMBL1123113, “"Reverse" and "symmetrical" analogues of actinomycin D: metabolic activation and in vitro and in vivo tumor growth inhibitory activities” (J Med Chem, 1985).
# What was measured:
# Format in all cases: functional
# Mus musculus [1] = species: Mus musculus; test: Dose providing an increase in the life span of 45% over control in P388 tumor bearing mice; settings: read-out: MED
# Outline: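 MED is the ip dose in mg/kg, given on days 1, 5 and 9 starting 1 day after implantation, that gives a 45% increase in life span over control in P388-bearing mice. It was derived from plotted log-dose response data.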
# Mus musculus [2] = test: In vivo antitumor activity was determined against P388 leukemia mice as number of mice survived after administration of 600 ug/Kg dose of compound; Value represented as no of survivors/ treated = 4/8
# Mus musculus [3] = test: Antitumor activity against B16 melanoma in terms of median survival time of mice at an optimal dose of 300 ug/kg administered ip
# Mus musculus [4] = test: Antitumor activity against P388 leukemia cells in terms of percentage increase in life span in mice at an optimal dose of 600 ug/kg administered ip
# Mus musculus [5] = test: Antitumor activity against P388 leukemia cells in terms of median survival time of mice at an optimal dose of 600 ug/kg administered ip
# CCRF-CEM = test: Inhibitory dose required for the inhibition of human lymphoblastic leukemia cells(CCRF-CEM); settings: read-out: ID50 (the source's name)
# Rattus norvegicus [6] = species: Rattus norvegicus; test: Compound tested for NADPH oxidation in rat hepatic mycrosomal incubation
# Outline: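 Phenobarbital-induced male Sprague-Dawley rat liver microsomes were placed in both cuvettes, without epinephrine. NADPH 0.4 mM was added to the sample side only, and absorbance was read at 340 nm. Percent stimulation = (drug rate − basal)/basal × 100. Values are the average ± standard errors of triplicates.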
# Rattus norvegicus [7] = species: Rattus norvegicus; test: Compound tested for adrenochrome formation in rat hepatic mycrosomal incubation
# Outline: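 Adrenochrome assay for superoxide: epinephrine in 0.01 N HCl plus 300 µg of phenobarbital-induced rat liver microsomes at 37 °C. NADPH 0.4 mM was added to the sample side 1 min later, and the rate was read at 480 nm (ε 4.02 mM−1 cm−1). Drugs were at ≤100 µM, made in 150 mM KCl–50 mM Tris, pH 7.4. Percent stimulation is over basal rate, in triplicate.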
# Mus musculus [8] = test: In vivo antitumor activity was determined against B16 melanoma mice as number of mice survived after administration of 300 ug/Kg dose of compound; Value represented as no of survivors/ treated = 4/9
# Mus musculus [9] = test: Antitumor activity against B16 melanoma in terms of percentage increase in life span in mice at an optimal dose of 300 ug/kg administered ip
structure (smiles),measurement,setting,value
Cc1c2oc3c(C)c(O)c(N)c(C(=O)N[C@@H]4C(=O)N[C@H](C(C)C)C(=O)N5CCC[C@H]5C(=O)N(C)CC(=O)N(C)[C@@H](C(C)C)C(=O)O[C@@H]4C)c3nc-2c(C(=O)N[C@@H]2C(=O)N[C@H](C(C)C)C(=O)N3CCC[C@H]3C(=O)N(C)CC(=O)N(C)[C@@H](C(C)C)C(=O)O[C@@H]2C)c(N)c1=O,minimal effective dose,Mus musculus [1],0.025 mg/kg
same,Survivors,Mus musculus [2],4
same,MST,Mus musculus [3],57 days
same,ILS at 0.6 mg/kg,Mus musculus [4],382%
same,MST,Mus musculus [5],52 days
same,IC50,CCRF-CEM,30 nM
same,NADPH oxidation,Rattus norvegicus [6],64.3 nM min-1 (mg of protein)-1
same,adrenochrome formation,Rattus norvegicus [7],19.3 nM min-1 (mg of protein)-1
same,Survivors,Mus musculus [8],4
same,ILS at 0.3 mg/kg,Mus musculus [9],96%
